Data taken from ChEMBL document CHEMBL4024708, “Recent synthetic and medicinal perspectives of dihydropyrimidinones: A review” (Eur J Med Chem, 2017).
In brackets after ≈: the same amount, converted by molar mass. Blank lines part the entries; values can stand above or below the compound they belong to.

Legend:
[1] = test system: Rattus norvegicus; test: Anti-inflammatory activity in rat assessed as inhibition of carrageenan-induced hind paw edema at 10 mg/kg, po pretreated for 1 hr followed by carrageenan challenge measured after 3 hrs by plethysmometer relative to control; type: functional
Procedure, shortened: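 Albino rats; carrageenan-induced paw edema test after Winter et al., with diclofenac sodium as reference standard. Percentage reduction in inflammation recorded 3 h after carrageenan, relative to carrageenan-only animals.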

[2] = test system: Mus musculus; test: Anticonvulsant activity in ip dosed maximal electroshock induced seizure mouse model assessed as suppression of hind limb tonic extension measured at 0.5 hrs post dose; type: functional; conditions: read-out: MED
Procedure, shortened: (§1)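 Albino mice given the compound ip, suspended in 0.5% methyl cellulose–water, at 30, 100 and 300 mg/kg. Maximal electroshock by corneal electrodes: 50 mA, 60 Hz, 0.2 s. Abolition of hind limb tonic extension scored as protection. Value is the minimum dose active in half or more of the mice.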

[3] = test system: Mus musculus; test: Anticonvulsant activity in ip dosed maximal electroshock induced seizure mouse model assessed as suppression of hind limb tonic extension measured at 4 hrs post dose; type: functional; conditions: read-out: MED; procedure, shortened: as §1
[4] = test system: Klebsiella pneumoniae; test: Antibacterial activity against Klebsiella pneumoniae MTCC 7028 by spectrophotometric method; type: functional
Procedure, shortened: (§2)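 Serial broth dilution, 200 to 15.625 μg/mL, in nutrient broth, sonicated 10 min. Inoculum gave a starting density of 10^3–10^4 CFU/mL. Flasks were shaken at 200 rpm and 37 °C, and growth followed by the rise in absorbance at 600 nm. MIC is the lowest concentration inhibiting the organism. Controls: compound without inoculum, and inoculum without compound.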

[5] = test system: Escherichia coli; test: Antibacterial activity against Escherichia coli MTCC 443 by spectrophotometric method; type: functional; procedure, shortened: as §2
[6] = test system: Pseudomonas aeruginosa; test: Antibacterial activity against Pseudomonas aeruginosa MTCC 2581 by spectrophotometric method; type: functional; procedure, shortened: as §2
[7] = test system: Staphylococcus aureus; test: Antibacterial activity against Staphylococcus aureus MTCC 3160 by spectrophotometric method; type: functional; procedure, shortened: as §2
[8] = target: T1, Alpha-1A adrenergic receptor (Homo sapiens, UniProt P35348); test: Displacement of [125I]L-762,459 from recombinant human alpha1a adrenergic receptor expressed in mammalian cells measured after 1 hr; type: cell-based
T1 sequence (P35348 whole entry): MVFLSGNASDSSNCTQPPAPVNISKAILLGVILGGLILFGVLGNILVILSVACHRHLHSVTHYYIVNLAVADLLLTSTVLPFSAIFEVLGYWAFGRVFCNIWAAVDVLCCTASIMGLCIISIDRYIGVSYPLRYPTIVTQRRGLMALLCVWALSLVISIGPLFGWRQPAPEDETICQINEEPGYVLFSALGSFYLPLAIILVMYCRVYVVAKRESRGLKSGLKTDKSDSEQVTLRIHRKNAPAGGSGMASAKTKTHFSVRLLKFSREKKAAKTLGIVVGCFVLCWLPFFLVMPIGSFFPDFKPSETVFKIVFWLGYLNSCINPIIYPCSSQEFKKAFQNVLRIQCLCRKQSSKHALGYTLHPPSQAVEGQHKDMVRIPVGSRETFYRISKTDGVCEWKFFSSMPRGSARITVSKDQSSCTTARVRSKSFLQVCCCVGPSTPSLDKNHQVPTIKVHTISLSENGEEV

SMILES: O=C(O)CC1=C(c2ccc(Cl)cc2)N=C(S)NC1c1ccc(Cl)cc1 (configuration not stated)
inhibition in vivo at 10 mg/kg [1]: 25%

SMILES: O=C1NC(=O)C(c2ccccc2)(c2ccccc2)N1 [PHENYTOIN]
minimal effective dose [2]: 30 mg/kg
minimal effective dose [3]: 30 mg/kg

MIC [4]: 31.2 to 62.5 µg/mL (≈ 112 to 224 µM)
MIC [5]: 15.6 to 31.2 µg/mL (≈ 56 to 112 µM)
MIC [6]: 15.6 to 31.2 µg/mL (≈ 56 to 112 µM)
MIC [7]: 62.5 to 125 µg/mL (≈ 224 to 448 µM)
SMILES: CCC(=O)C1=C(C)NC(=O)NC1c1ccc(Cl)cc1 (configuration not stated)

SMILES: SC1=NC(n2nc(-c3ccccc3)nc2-c2ccccc2)=CC(c2ccc(Br)cc2)N1 (configuration not stated)
minimal effective dose [2]: 100 mg/kg
minimal effective dose [3]: 300 mg/kg

SMILES: O=[N+]([O-])c1cccc(C2C=C(n3cc(-c4ccccc4)nc3-c3ccccc3)N=C(S)N2)c1 (configuration not stated)
minimal effective dose [2]: 30 mg/kg
minimal effective dose [3]: 300 mg/kg

SMILES: CN(C)c1ccc(C2C=C(n3cc(-c4ccccc4)nc3-c3ccccc3)N=C(S)N2)cc1 (configuration not stated)
minimal effective dose [2]: 100 mg/kg
minimal effective dose [3]: 300 mg/kg

MIC [4]: 31.2 to 62.5 µg/mL (≈ 120 to 240 µM)
MIC ([6]; read-out: MIC): 250 µg/mL (≈ 960 µM)
MIC [7]: 62.5 to 125 µg/mL (≈ 240 to 480 µM)
SMILES: COc1ccc(C2NC(=O)NC(C)=C2C(C)=O)cc1 (configuration not stated)

SMILES: COc1ccc(C2NC(S)=NC(c3ccc(Cl)cc3)=C2CC(=O)O)cc1 (configuration not stated)
inhibition in vivo at 10 mg/kg [1]: 35%

SMILES: SC1=NC(n2nc(-c3ccccc3)nc2-c2ccccc2)=CC(c2ccc(-c3ccccc3)cc2)N1 (configuration not stated)
minimal effective dose [2]: 100 mg/kg
minimal effective dose [3]: 300 mg/kg

SMILES: NC(=O)N1c2ccccc2C=Cc2ccccc21 [CARBAMAZEPINE]
minimal effective dose [3]: 100 mg/kg

SMILES: Cc1ccc(C2=C(CC(=O)O)C(c3ccccc3)NC(S)=N2)cc1 (configuration not stated)
inhibition in vivo at 10 mg/kg [1]: 28%

SMILES: COc1ccc(C2C=C(n3cc(-c4ccccc4)nc3-c3ccccc3)N=C(S)N2)cc1 (configuration not stated)
minimal effective dose [2]: 100 mg/kg
minimal effective dose [3]: 300 mg/kg

Ki [8]: 160 pM
SMILES: COCC1=C(C(=O)NCCCN2CCC(C#N)(c3ccc(C#N)cc3)CC2)[C@@H](c2ccc(F)c(F)c2)NC(=O)N1

SMILES: O=C(O)CC1=C(c2ccccc2)N=C(S)NC1c1ccccc1 (configuration not stated)
inhibition in vivo at 10 mg/kg [1]: 17%

SMILES: Oc1ccc(C2C=C(n3nc(-c4ccccc4)nc3-c3ccccc3)N=C(S)N2)cc1 (configuration not stated)
minimal effective dose [2]: 30 mg/kg
minimal effective dose [3]: 300 mg/kg

MIC ([6]; read-out: MIC): 250 µg/mL (≈ 1110 µM)
MIC [7]: 250 µg/mL (≈ 1110 µM)
SMILES: CCCCC1NC(=O)NC(C)=C1C(=O)CC (configuration not stated)

Ki [8]: 140 pM
SMILES: CC1=C(C(=O)NCCCN2CCC(c3ccc(F)cc3)CC2)[C@@H](c2ccc(F)c(F)c2)N(C)C(=O)N1C

SMILES: Cc1ccc(C2=C(CC(=O)O)C(c3cccs3)NC(S)=N2)cc1 (configuration not stated)
inhibition in vivo at 10 mg/kg [1]: 10%

SMILES: SC1=NC(n2nc(-c3ccccc3)nc2-c2ccccc2)=CC(c2ccc(Cl)cc2)N1 (configuration not stated)
minimal effective dose [2]: 30 mg/kg
minimal effective dose [3]: 300 mg/kg

SMILES: O=C(O)CC1=C(c2ccccc2)N=C(S)NC1c1cccs1 (configuration not stated)
inhibition in vivo at 10 mg/kg [1]: 21%

SMILES: CC1=C(C(=O)NCCCN2CCC(c3ccc(F)c(F)c3)CC2)[C@@H](c2ccc(F)c(F)c2)NC(=O)N1C
Ki [8]: 180 to 390 pM

MIC [6]: 15.6 to 31.2 µg/mL (≈ 63.9 to 128 µM)
MIC [7]: 62.5 to 125 µg/mL (≈ 256 to 512 µM)
SMILES: CCC(=O)C1=C(C)NC(=O)NC1c1ccccc1 (configuration not stated)
